Calls of active or inactive are those of the source. No cut-off for these calls is given here.
Tests used:
L1210 [1] = experiment: Cytotoxicity against mouse L1210 cells; type: functional
[2] = Cytotoxicity against human 9KB cells relative to camptothecin; type: functional
P388 [3] = experiment: Cytotoxicity against mouse P388 cells; type: functional; settings: for EC50: Mus musculus, P388, read-out: ED50 (the source's name)
L1210 [4] = experiment: Antitumor activity against mouse L1210 cells allografted in mouse assessed as increase in mouse survival time at 4.8 mg/kg, iv for 4 to 9 days relative to control; type: functional
How it was run: (§1)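 Run under NCI protocols 3LE21 (L1210) and 3PS31 (P388) in mice, six mice per test group. Drug was injected daily for 9 days, with 20–30 uninjected control animals. Mean or median survival time of the treated group was divided by that of controls and multiplied by 100, then reported as percentage increase in life span.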

HeLa = experiment: Antitumor activity against human HeLa cells assessed as inhibition of radioactive thymidine incorporation into acid-insoluble material by DNA sedimentation assay; type: functional, cell-based
B16 [5] = experiment: Antitumor activity against mouse B16 cells allografted in mouse assessed as increase in mouse survival time at 14.6 mg/kg, iv for 4 to 9 days relative to control; type: functional
How it was run: (§2)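 Run under NCI protocols 3B131 (B-16 melanocytic melanoma) and 3LL32 (Lewis lung carcinoma) in mice, ten mice per test group. Drug was injected every 4 days, with 20–30 uninjected control animals. Mean or median survival of treated mice over that of controls ×100 was reported as percentage increase in life span.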

[6] = test system: Lewis lung carcinoma cell line; experiment: Antitumor activity against mouse LLC cells allografted in mouse assessed as increase in mouse survival time at 44.4 mg/kg, iv for 4 to 9 days relative to control; type: functional; how it was run: as §2
[7] = Cytotoxicity against human 9KB cells; type: functional
P388 [8] = experiment: Antitumor activity against mouse P388 cells allografted in mouse assessed as increase in mouse survival time at 4.8 mg/kg, iv for 4 to 9 days relative to control; type: functional; how it was run: as §1
L1210 [9] = experiment: Antitumor activity against mouse L1210 cells allografted in mouse assessed as increase in mouse survival time at 14.3 mg/kg, iv for 4 to 9 days relative to control; type: functional; how it was run: as §1
[10] = test system: Lewis lung carcinoma cell line; experiment: Antitumor activity against mouse LLC cells allografted in mouse assessed as increase in mouse survival time at 4 mg/kg, iv for 4 to 9 days relative to control; type: functional; how it was run: as §2
L1210 [11] = experiment: Cytotoxicity against mouse L1210 cells relative to camptothecin; type: functional
B16 [12] = experiment: Antitumor activity against mouse B16 cells allografted in mouse assessed as increase in mouse survival time at 46 mg/kg, iv for 4 to 9 days relative to control; type: functional; how it was run: as §2
[13] = test system: Lewis lung carcinoma cell line; experiment: Antitumor activity against mouse LLC cells allografted in mouse assessed as increase in mouse survival time at 14.6 mg/kg, iv for 4 to 9 days relative to control; type: functional; how it was run: as §2
B16 [14] = experiment: Antitumor activity against mouse B16 cells allografted in mouse assessed as increase in mouse survival time at 4 mg/kg, iv for 4 to 9 days relative to control; type: functional; how it was run: as §2
P388 [15] = experiment: Antitumor activity against mouse P388 cells allografted in mouse assessed as increase in mouse survival time at 0.5 mg/kg, iv for 4 to 9 days relative to control; type: functional; how it was run: as §1
L1210 [16] = experiment: Antitumor activity against mouse L1210 cells allografted in mouse assessed as increase in mouse survival time at 0.5 mg/kg, iv for 4 to 9 days relative to control; type: functional; how it was run: as §1
L1210 [17] = experiment: Antitumor activity against mouse L1210 cells allografted in mouse assessed as increase in mouse survival time at 1.6 mg/kg, iv for 4 to 9 days relative to control; type: functional; how it was run: as §1
P388 [18] = experiment: Antitumor activity against mouse P388 cells allografted in mouse assessed as increase in mouse survival time at 1.6 mg/kg, iv for 4 to 9 days relative to control; type: functional; how it was run: as §1
P388 [19] = experiment: Cytotoxicity against mouse P388 cells relative to camptothecin; type: functional
P388 [20] = experiment: Antitumor activity against mouse P388 cells allografted in mouse assessed as increase in mouse survival time at 14.3 mg/kg, iv for 4 to 9 days relative to control; type: functional; how it was run: as §1
P388 [21] = experiment: Antitumor activity against mouse P388 cells allografted in mouse assessed as increase in mouse survival time at 2.5 mg/kg, iv for 6 days relative to control; type: functional
How it was run: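 NCI P388 protocol 3PS31 in mice, six mice per test group. Drug was injected daily for only 6 days, with 20–30 uninjected controls. The value is the mean or median survival time of treated mice over that of controls ×100, reported as percentage increase in life span.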

P388 [22] = experiment: Antitumor activity against mouse P388 cells allografted in mouse assessed as increase in mouse survival time at 6.5 mg/kg, iv for 4 to 9 days relative to control; type: functional
How it was run: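 Mice bearing P388 leukemia (NCI protocol 3PS31), six mice per test, drug injected daily for 9 days (in some tests for only 6 days). Controls were 20–30 animals receiving no injection. Activity was expressed as mean/median survival time of the test group divided by that of the control group ×100.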

L1210 [23] = experiment: Antitumor activity against mouse L1210 cells allografted in mouse assessed as increase in mouse survival time at 6.5 mg/kg, iv for 4 to 9 days relative to control; type: functional; how it was run: as §1
[24] = test system: Lewis lung carcinoma cell line; experiment: Antitumor activity against mouse LLC cells allografted in mouse assessed as increase in mouse survival time at 48 mg/kg, iv for 4 to 9 days relative to control; type: functional; how it was run: as §2
L1210 [25] = experiment: Antitumor activity against mouse L1210 cells allografted in mouse assessed as increase in mouse survival time at 1.4 mg/kg, iv for 4 to 9 days relative to control; type: functional; how it was run: as §1
[26] = test system: Lewis lung carcinoma cell line; experiment: Antitumor activity against mouse LLC cells allografted in mouse assessed as increase in mouse survival time at 15.7 mg/kg, iv for 4 to 9 days relative to control; type: functional; how it was run: as §2
L1210 [27] = experiment: Antitumor activity against mouse L1210 cells allografted in mouse assessed as increase in mouse survival time at 4.3 mg/kg, iv for 4 to 9 days relative to control; type: functional; how it was run: as §1
B16 [28] = experiment: Antitumor activity against mouse B16 cells allografted in mouse assessed as increase in mouse survival time at 43.5 mg/kg, iv for 4 to 9 days relative to control; type: functional; how it was run: as §2
P388 [29] = experiment: Antitumor activity against mouse P388 cells allografted in mouse assessed as increase in mouse survival time at 1.4 mg/kg, iv for 4 to 9 days relative to control; type: functional; how it was run: as §1
P388 [30] = experiment: Antitumor activity against mouse P388 cells allografted in mouse assessed as increase in mouse survival time at 12.8 mg/kg, iv for 4 to 9 days relative to control; type: functional; how it was run: as §1
L1210 [31] = experiment: Antitumor activity against mouse L1210 cells allografted in mouse assessed as increase in mouse survival time at 12.8 mg/kg, iv for 4 to 9 days relative to control; type: functional; how it was run: as §1
B16 [32] = experiment: Antitumor activity against mouse B16 cells allografted in mouse assessed as increase in mouse survival time at 14.8 mg/kg, iv for 4 to 9 days relative to control; type: functional; how it was run: as §2
P388 [33] = experiment: Antitumor activity against mouse P388 cells allografted in mouse assessed as increase in mouse survival time at 4.3 mg/kg, iv for 4 to 9 days relative to control; type: functional; how it was run: as §1
B16 [34] = experiment: Antitumor activity against mouse B16 cells allografted in mouse assessed as increase in mouse survival time at 4.9 mg/kg, iv for 4 to 9 days relative to control; type: functional; how it was run: as §2
L1210 [35] = experiment: Antitumor activity against mouse L1210 cells allografted in mouse assessed as increase in mouse survival time at 10 mg/kg, iv for 4 to 9 days relative to control; type: functional; how it was run: as §1
P388 [36] = experiment: Antitumor activity against mouse P388 cells allografted in mouse assessed as increase in mouse survival time at 1.1 mg/kg, iv for 4 to 9 days relative to control; type: functional; how it was run: as §1
P388 [37] = experiment: Antitumor activity against mouse P388 cells allografted in mouse assessed as increase in mouse survival time at 0.4 mg/kg, iv for 4 to 9 days relative to control; type: functional; how it was run: as §1
L1210 [38] = experiment: Antitumor activity against mouse L1210 cells allografted in mouse assessed as increase in mouse survival time at 1.1 mg/kg, iv for 4 to 9 days relative to control; type: functional; how it was run: as §1
P388 [39] = experiment: Antitumor activity against mouse P388 cells allografted in mouse assessed as increase in mouse survival time at 3.3 mg/kg, iv for 4 to 9 days relative to control; type: functional; how it was run: as §1
L1210 [40] = experiment: Antitumor activity against mouse L1210 cells allografted in mouse assessed as increase in mouse survival time at 3.3 mg/kg, iv for 4 to 9 days relative to control; type: functional; how it was run: as §1
L1210 [41] = experiment: Antitumor activity against mouse L1210 cells allografted in mouse assessed as increase in mouse survival time at 0.4 mg/kg, iv for 4 to 9 days relative to control; type: functional; how it was run: as §1
P388 [42] = experiment: Antitumor activity against mouse P388 cells allografted in mouse assessed as increase in mouse survival time at 10 mg/kg, iv for 4 to 9 days relative to control; type: functional; how it was run: as §1

SMILES: CCCCCC(=O)OCc1c([C@@](O)(CC)C(=O)NC(C)C)cc2n(c1=O)Cc1cc3ccccc3nc1-2
- ED50 (L1210 [1]): 5.5 ×10⁻⁴ umol/ml
- Activity [2]: 29%
- EC50 (P388 [3]): 1.2 µM
- T/C (L1210 [4]): 116%
- inhibition (HeLa): Active
- T/C (B16 [5]): 109%
- T/C [6]: 134%
- ED50 [7]: 8.1 ×10⁻⁵ umol/ml
- T/C (P388 [8]): 139%
- T/C (L1210 [9]): 133%
- T/C [10]: 163%
- Activity (L1210 [11]): 2%
- T/C (B16 [12]): 109%
- T/C [13]: 147%
- T/C (B16 [14]): 110%
- T/C (P388 [15]): 107%
- T/C (L1210 [16]): 105%
- T/C (L1210 [17]): 105%
- T/C (P388 [18]): 107%
- Activity (P388 [19]): 0.01%
- T/C (P388 [20]): 155%

SMILES: C=CC(=O)OCc1c([C@@](O)(CC)C(=O)NC(C)C)cc2n(c1=O)Cc1cc3ccccc3nc1-2
- ED50 (L1210 [1]): 7.6 ×10⁻⁴ umol/ml
- Activity [2]: 25%
- ED50 (P388 [3]): 3.9 ×10⁻⁴ umol/ml
- T/C (P388 [21]): 165%
- T/C (P388 [22]): 155%
- ED50 [7]: 6.9 ×10⁻⁵ umol/ml
- Activity (L1210 [11]): 2.7%
- T/C (L1210 [23]): 125%
- Activity (P388 [19]): 0.45%

SMILES: CC[C@@](O)(C(=O)NC(C)C)c1cc2n(c(=O)c1COC(C)=O)Cc1cc3ccccc3nc1-2
- Activity [2]: 2.8%
- EC50 (P388 [3]): 7.4 µM
- T/C [24]: 156%
- T/C (L1210 [25]): 116%
- T/C [26]: 166%
- ED50 [7]: 7.8 ×10⁻⁴ umol/ml
- T/C (L1210 [27]): 147%
- T/C [10]: 147%
- T/C (B16 [28]): 114%
- T/C (P388 [29]): 126%
- T/C (P388 [15]): 126%
- T/C (L1210 [16]): 110%
- T/C (P388 [30]): 97%
- T/C (L1210 [31]): 105%
- T/C (B16 [32]): 105%
- T/C (P388 [33]): 173%
- Activity (P388 [19]): 0.08%
- T/C (B16 [34]): 100%

SMILES: CC[C@@]1(O)C(=O)OCc2c1cc1n(c2=O)Cc2cc3ccccc3nc2-1 [CAMPTOTHECIN]
- ED50 (L1210 [1]): 2.8 ×10⁻⁶ umol/ml
- T/C (L1210 [35]): 85%
- T/C (P388 [36]): 147%
- ED50 (P388 [3]): 8.6 ×10⁻⁶ umol/ml
- T/C (P388 [37]): 137%
- T/C (L1210 [38]): 131%
- ED50 [7]: <2.8 ×10⁻⁶ umol/ml
- T/C (P388 [39]): 204%
- T/C (L1210 [40]): 168%
- T/C (L1210 [41]): 114%
- T/C (P388 [42]): 81%

From ChEMBL document CHEMBL3228024, “Prodrug analogues of the antitumor alkaloid camptothecin” (1979)
